Experimental findings from ChEMBL document CHEMBL4251674, “Bioactivity-Based Molecular Networking for the Discovery of Drug Leads in Natural Product Bioassay-Guided Fractionation” (J Nat Prod, 2018) are described below.

Calls of active or inactive are those of the source. The rule behind the calls is not given here.

As usually defined, the EC50 is the concentration that produces a half-maximal response.

In the first data set the test system is Chikungunya virus. Kind of data set: Antiviral activity against Chikungunya virus 899 infected in African green monkey Vero cells assessed as inhibition of virus-induced cytopathic effect after 6 to 7 days by MTS assay. The data set is classed as functional, organism-based.
Conditions: not given
A digest of the protocol: (§1)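 Cell-based CHIKV replication assay in Vero cells. EC50 is the concentration that reduces CHIKV replication by 50%. CC50 is the concentration that reduces natural growth of the host cells by 50%. […]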
For orientation: Damage to the host cells serves as the signal in cytopathic effect assays.
Turning to `CC(=O)O[C@H]1[C@@H](OC(C)=O)C(C)(C)/C=C/[C@@](C)(O)C(=O)[C@@]2(O)C[C@@](C)(OC(C)=O)[C@H](OC(C)=O)[C@@H]2[C@H]2OC(=O)CC[C@@]2(OCC(C)C)[C@@H]1OCC(C)C`, the inhibition result was “inactive”.
The same measure, in the same setting: with `C=C1[C@H](OC(=O)c2ccccc2)[C@@H](OC(C)=O)[C@@H](OC(=O)c2cccnc2)C(C)(C)/C=C/[C@H](C)C(=O)[C@@]2(O)C[C@@](C)(OC(=O)c3cccnc3)[C@H](OC(C)=O)[C@@H]2[C@H]1OC(C)=O` the entry was “inactive”; with `CC(=O)O[C@H]1[C@@H](OC(C)=O)C(C)(C)/C=C/[C@@](C)(O)C(=O)[C@@]2(O)C[C@@](C)(OC(C)=O)[C@H](OC(C)=O)[C@@H]2[C@H]2OC(=O)CC[C@@]2(OC(C)=O)[C@@H]1OCC(C)C`, “inactive”.
On the same count and under the same terms, with `CC(=O)O[C@H]1[C@@H](OC(C)=O)C(C)(C)/C=C/[C@H](C)C(=O)[C@@]2(OC(C)=O)C[C@@](C)(OC(C)=O)[C@H](O)[C@@H]2[C@H]2OC(=O)CC[C@@]2(OC(C)=O)[C@@H]1OCC(C)C` the entry was “inactive”; with `C=C1[C@H](OC(=O)c2ccccc2)[C@@H](OC(C)=O)[C@@H](OC(C)=O)C(C)(C)/C=C/[C@H](C)C(=O)[C@@]2(O)C[C@@](C)(OC(C)=O)[C@H](O)[C@@H]2[C@H]1OC(=O)c1ccccc1`, “inactive”; with `C=C1[C@H](OC(=O)c2ccccc2)[C@@H](OC(C)=O)[C@@H](OC(C)=O)C(C)(C)/C=C/[C@H](C)C(=O)[C@@]2(O)C[C@@](C)(OC(C)=O)[C@H](OCC(C)C)[C@@H]2[C@H]1OCC(C)C`, “inactive”.
On the same count and under the same terms, with `CC(=O)O[C@H]1[C@@H](OC(C)=O)C(C)(C)/C=C/[C@@](C)(O)C(=O)[C@@]2(OC(C)=O)C[C@@](C)(OC(C)=O)[C@H](OC(C)=O)[C@@H]2[C@H]2OC(=O)CC[C@@]2(OC(C)=O)[C@@H]1OCC(C)C` the entry was “inactive”; with `C=C1[C@H](O)[C@H]2[C@@H](OC(=O)c3ccccc3)[C@](C)(O)C[C@]2(O)C(=O)[C@@H](C)/C=C/C(C)(C)[C@H](OC(C)=O)[C@H](OC(C)=O)[C@H]1OC(=O)c1ccccc1`, “inactive”; with `C=C1[C@H](OCC(C)C)[C@@H](OC(C)=O)[C@@H](OC(C)=O)C(C)(C)/C=C/[C@H](C)C(=O)[C@@]2(O)C[C@@](C)(OC(C)=O)[C@H](OC(=O)c3ccccc3)[C@@H]2[C@H]1OCC(C)C`, “inactive”.
With `C=C1[C@H](OC(=O)c2ccccc2)[C@@H](OC(C)=O)[C@@H](OC(=O)c2cccnc2)C(C)(C)/C=C/[C@H](C)C(=O)[C@@]2(OC(C)=O)C[C@@](C)(OC(=O)c3cccnc3)[C@H](OC(C)=O)[C@@H]2[C@H]1OC(C)=O`, the inhibition result was “inactive”.
On the same count and under the same terms, with `C=C1[C@H](OC(=O)c2ccccc2)[C@@H](OC(C)=O)[C@@H](OC(C)=O)C(C)(C)/C=C/[C@H](C)C(=O)[C@@]2(O)C[C@@](C)(O)[C@H](OC(C)=O)[C@@H]2[C@H]1OCC(C)C` the entry was “inactive”.
Still for that read-out and setting: under `C=C1[C@H](OC(=O)c2ccccc2)[C@@H](OC(C)=O)[C@@H](OC(=O)c2cccnc2)C(C)(C)/C=C/[C@H](C)C(=O)[C@@]2(O)C[C@@](C)(OC(=O)c3cccnc3)[C@H](OC(C)=O)[C@@H]2[C@H]1OCC(C)C` stands “inactive”; under `C=C1[C@H](OC(=O)c2ccccc2)[C@@H](OC(C)=O)[C@@H](OC(C)=O)C(C)(C)/C=C/[C@H](C)C(=O)[C@@]2(O)C[C@@](C)(OC(C)=O)[C@H](O)[C@@H]2[C@H]1OCC(C)C`, “inactive”.
Take `C=C1[C@H](OC(=O)c2ccccc2)[C@@H](OC(C)=O)[C@@H](OC(C)=O)C(C)(C)/C=C/[C@H](C)C(=O)[C@@]2(O)C[C@H](C)[C@H](OC(C)=O)[C@@H]2[C@H]1OCC(C)C`: the inhibition entry is “inactive”.
Still for that read-out and setting: with `C=C1[C@H](OCC(C)C)[C@@H](OC(C)=O)[C@@H](OC(=O)c2cccnc2)C(C)(C)/C=C/[C@H](C)C(=O)[C@@]2(OC(C)=O)C[C@@](C)(OC(=O)c3cccnc3)[C@H](OC(C)=O)[C@@H]2[C@H]1OC(C)=O` the entry was “inactive”; with `C=C1[C@H](OC(=O)c2ccccc2)[C@@H](O)[C@@H](OC(C)=O)C(C)(C)/C=C/[C@H](C)C(=O)[C@@]2(O)C[C@@](C)(OC(C)=O)[C@H](O)[C@@H]2[C@H]1OC(=O)c1ccccc1`, “inactive”.
The same measure, in the same setting: with `C=C1[C@H](OCC(C)C)[C@@H](OC(C)=O)[C@@H](OC(C)=O)C(C)(C)/C=C/[C@H](C)C(=O)[C@@]2(O)C[C@@](C)(OC(C)=O)[C@H](OC(=O)COC(=O)c3ccccc3)[C@@H]2[C@H]1OC(C)=O` the entry was “inactive”; with `C=C1[C@H](OC(=O)c2ccccc2)[C@@H](OC(C)=O)[C@@H](OC(C)=O)C(C)(C)/C=C/[C@H](C)C(=O)[C@@]2(O)C[C@@](C)(OC(C)=O)[C@H](OC(C)=O)[C@@H]2[C@H]1OCC(C)C`, “inactive”.

The data set is the same for the next values; noted with them: Chikungunya virus, 899, Vero.
Consider `CCC/C=C/C=C\C(=O)O[C@@H]1[C@@H](C)[C@]2(O)[C@@H]3C=C(C)C(=O)[C@H]3CC(CO)=C[C@H]2[C@@H]2C(C)(C)[C@]12OC(=O)C(C)C`, for which the EC50 was determined as 600 nM.
The same measure, in the same setting: with `CCC/C=C/C=C/C=C\C(=O)O[C@@H]1[C@@H](C)[C@]2(O)[C@@H]3C=C(C)C(=O)[C@H]3CC(CO)=C[C@H]2[C@@H]2C(C)(C)[C@]12OC(=O)C(C)C` the figure was 400 nM; with `CC/C=C\C/C=C/C=C\C(=O)O[C@@H]1[C@@H](C)[C@]2(O)[C@@H]3C=C(C)C(=O)[C@H]3CC(CO)=C[C@H]2[C@@H]2C(C)(C)[C@]12OC(=O)C(C)C`, 12600 nM; with `CCCCC/C=C/C=C\C(=O)O[C@@H]1[C@@H](C)[C@]2(O)[C@@H]3C=C(C)C(=O)[C@H]3CC(CO)=C[C@H]2[C@@H]2C(C)(C)[C@]12OC(=O)C(C)C`, 900 nM.

System in a further data set: not listed separately
Nature of the data set: Selectivity index, ratio of CC50 for African green monkey Vero cells to EC50 for Chikungunya virus 899 infected in African green monkey Vero cells. It is filed as toxicity. Particulars: read-out: Selectivity Index. The gist of the method:
as §1
For `CCC/C=C/C=C\C(=O)O[C@@H]1[C@@H](C)[C@]2(O)[C@@H]3C=C(C)C(=O)[C@H]3CC(CO)=C[C@H]2[C@@H]2C(C)(C)[C@]12OC(=O)C(C)C`, the selectivity ratio came to 41.
Same read-out and setting: under `CCC/C=C/C=C/C=C\C(=O)O[C@@H]1[C@@H](C)[C@]2(O)[C@@H]3C=C(C)C(=O)[C@H]3CC(CO)=C[C@H]2[C@@H]2C(C)(C)[C@]12OC(=O)C(C)C` stands 34; under `CC/C=C\C/C=C/C=C\C(=O)O[C@@H]1[C@@H](C)[C@]2(O)[C@@H]3C=C(C)C(=O)[C@H]3CC(CO)=C[C@H]2[C@@H]2C(C)(C)[C@]12OC(=O)C(C)C`, 4; under `CCCCC/C=C/C=C\C(=O)O[C@@H]1[C@@H](C)[C@]2(O)[C@@H]3C=C(C)C(=O)[C@H]3CC(CO)=C[C@H]2[C@@H]2C(C)(C)[C@]12OC(=O)C(C)C`, 6.
